ChEMBL document CHEMBL1629440, “Synthesis and pharmacological properties of novel hydrophilic 5-HT4 receptor antagonists” (Bioorg Med Chem, 2010)
Blank lines part the entries; values can stand above or below the molecule they belong to.

Legend:
[1] = biological target: T1, 5-hydroxytryptamine receptor 4 (Homo sapiens, UniProt Q13639); assay: Antagonistic activity at human 5HT4 receptor expressed in HEK293 cells assessed as inhibition of 5-HT stimulated ADCY activity after 20 mins; format: functional, cell-based
In short: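 Membranes from HEK293 cells stably expressing human 5-HT4(b) at low level (400 fmol/mg). Adenylyl cyclase activity was stimulated by 1 µM 5-HT with 21 antagonist concentrations, 0.1 mM [α-32P]ATP, 4 mM MgCl2, 1 mM IBMX, GTP and ATP-regenerating system, 32 °C, 20 min. [32P]cAMP was isolated on Dowex/alumina columns. IC50 was fitted by non-linear regression and Kb calculated using 5-HT EC50.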

[2] = Lipophilicity, log D of the compound in octanol buffer at pH 7.4; format: physicochemical
In short: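 Distribution between octanol and aqueous buffer at pH 7.4. Both phases were diluted and ligand concentration in each measured by HPLC. Not determined where micelles formed.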

[3] = biological target: T1, 5-hydroxytryptamine receptor 4; assay: Displacement of [3H]GR113808 from human 5HT4 receptor expressed in HEK293 cells by liquid scintillation counting; format: cell-based
In short: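 Membranes from HEK293 line stably expressing human 5-HT4(b) at high level (5000 fmol/mg). Incubated with 0.3 nM [3H]GR113808 and 21 competitor concentrations in Tris-HCl pH 7.5, EDTA, EGTA, 2 mM MgCl2, ascorbate, 0.1% BSA, 100 µM GTP, room temperature 1 h. Filtered onto PEI-soaked filters, washed, scintillation counted. Ki derived from IC50 via Ki = IC50/(1+L/Kd).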

[4] = Half life in bovine plasma by HPLC; format: ADME, Bos taurus; settings: cattle
In short: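 Ester incubated at 40 µM initial concentration in bovine plasma at 37 °C for up to 10 h. Aliquots were removed at intervals and H3PO4 added to release protein-bound drug. Parent ester and free-acid degradation product were quantified by HPLC, and half-life was calculated.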

[5] = Binding affinity to GABA receptor BDZ-site
D(4) dopamine receptor = D(4) dopamine receptor (Homo sapiens, UniProt P21917); assay: Binding affinity to dopamine receptor D4
[6] = biological target: Sodium-dependent dopamine transporter (Homo sapiens, UniProt Q01959); assay: Binding affinity to DAT
[7] = biological target: 5-hydroxytryptamine receptor 1E (Homo sapiens, UniProt P28566); assay: Binding affinity to 5HT1E receptor
[8] = biological target: 5-hydroxytryptamine receptor 1B (Homo sapiens, UniProt P28222); assay: Binding affinity to 5HT1B receptor
[9] = biological target: Delta-type opioid receptor (Homo sapiens, UniProt P41143); assay: Binding affinity to opioid receptor DOR
[10] = biological target: Beta-1 adrenergic receptor (Homo sapiens, UniProt P08588); assay: Binding affinity to beta1 adrenergic receptor
[11] = biological target: Alpha-1B adrenergic receptor (Homo sapiens, UniProt P35368); assay: Binding affinity to Alpha-1B adrenergic receptor
[12] = Binding affinity to opioid receptor Sigma2
[13] = biological target: Beta-2 adrenergic receptor (Homo sapiens, UniProt P07550); assay: Binding affinity to beta2 adrenergic receptor
[14] = Binding affinity to GABA-A receptor muscimol site
Mu-type opioid receptor = Mu-type opioid receptor (Homo sapiens, UniProt P35372); assay: Binding affinity to opioid receptor MOR
Histamine H1 receptor = Histamine H1 receptor (Homo sapiens, UniProt P35367); assay: Binding affinity to Histamine receptor H1
D(2) dopamine receptor = D(2) dopamine receptor (Homo sapiens, UniProt P14416); assay: Binding affinity to dopamine receptor D2
[15] = biological target: 5-hydroxytryptamine receptor 6 (Homo sapiens, UniProt P50406); assay: Binding affinity to 5HT6 receptor
[16] = biological target: Muscarinic acetylcholine receptor M1 (Homo sapiens, UniProt P11229); assay: Binding affinity to muscarinic acetylcholine receptor M1
D(3) dopamine receptor = D(3) dopamine receptor (Homo sapiens, UniProt P35462); assay: Binding affinity to dopamine receptor D3
Histamine H3 receptor = Histamine H3 receptor (Homo sapiens, UniProt Q9Y5N1); assay: Binding affinity to Histamine receptor H3
[17] = biological target: Alpha-1A adrenergic receptor (Homo sapiens, UniProt P35348); assay: Binding affinity to alpha1A adrenergic receptor
Histamine H4 receptor = Histamine H4 receptor (Homo sapiens, UniProt Q9H3N8); assay: Binding affinity to Histamine receptor H4
[18] = biological target: Muscarinic acetylcholine receptor M3 (Homo sapiens, UniProt P20309); assay: Binding affinity to muscarinic acetylcholine receptor M3
Histamine H2 receptor = Histamine H2 receptor (Homo sapiens, UniProt P25021); assay: Binding affinity to Histamine receptor H2
[19] = biological target: Alpha-2A adrenergic receptor (Homo sapiens, UniProt P08913); assay: Binding affinity to alpha2A adrenergic receptor
[20] = biological target: 5-hydroxytryptamine receptor 7 (Homo sapiens, UniProt P34969); assay: Binding affinity to 5HT7 receptor
[21] = biological target: Beta-3 adrenergic receptor (Homo sapiens, UniProt P13945); assay: Binding affinity to beta3 adrenergic receptor
D(1B) dopamine receptor = D(1B) dopamine receptor (Homo sapiens, UniProt P21918); assay: Binding affinity to dopamine receptor D5
[22] = biological target: Sodium-dependent serotonin transporter (Homo sapiens, UniProt P31645); assay: Binding affinity to SERT
[23] = biological target: Muscarinic acetylcholine receptor M2 (Homo sapiens, UniProt P08172); assay: Binding affinity to muscarinic acetylcholine receptor M2
[24] = biological target: 5-hydroxytryptamine receptor 1D (Homo sapiens, UniProt P28221); assay: Binding affinity to 5HT1D receptor
[25] = biological target: Alpha-1D adrenergic receptor (Homo sapiens, UniProt P25100); assay: Binding affinity to Alpha-1D adrenergic receptor
[26] = biological target: 5-hydroxytryptamine receptor 3A (Homo sapiens, UniProt P46098); assay: Binding affinity to 5HT3 receptor
[27] = biological target: 5-hydroxytryptamine receptor 2A (Homo sapiens, UniProt P28223); assay: Binding affinity to 5HT2A receptor
[28] = biological target: 5-hydroxytryptamine receptor 2C (Homo sapiens, UniProt P28335); assay: Binding affinity to 5HT2C receptor
[29] = biological target: 5-hydroxytryptamine receptor 2B (Homo sapiens, UniProt P41595); assay: Binding affinity to 5HT2B receptor
D(1A) dopamine receptor = D(1A) dopamine receptor (Homo sapiens, UniProt P21728); assay: Binding affinity to dopamine receptor D1
[30] = biological target: Muscarinic acetylcholine receptor M4 (Homo sapiens, UniProt P08173); assay: Binding affinity to muscarinic acetylcholine receptor M4
[31] = biological target: 5-hydroxytryptamine receptor 5A (Homo sapiens, UniProt P47898); assay: Binding affinity to 5HT5A receptor
[32] = biological target: Alpha-2B adrenergic receptor (Homo sapiens, UniProt P18089); assay: Binding affinity to alpha2B adrenergic receptor
[33] = biological target: Kappa-type opioid receptor (Homo sapiens, UniProt P41145); assay: Binding affinity to opioid receptor KOR
[34] = biological target: 5-hydroxytryptamine receptor 1A (Homo sapiens, UniProt P08908); assay: Binding affinity to 5HT1A receptor
[35] = biological target: Muscarinic acetylcholine receptor M5 (Homo sapiens, UniProt P08912); assay: Binding affinity to muscarinic acetylcholine receptor M5
[36] = biological target: Alpha-2C adrenergic receptor (Homo sapiens, UniProt P18825); assay: Binding affinity to Alpha-2C adrenergic receptor
[37] = biological target: T1, 5-hydroxytryptamine receptor 4; assay: Antagonistic activity at human 5HT4 receptor expressed in HEK293 cells; format: functional, cell-based

T1 sequence (Q13639 whole entry): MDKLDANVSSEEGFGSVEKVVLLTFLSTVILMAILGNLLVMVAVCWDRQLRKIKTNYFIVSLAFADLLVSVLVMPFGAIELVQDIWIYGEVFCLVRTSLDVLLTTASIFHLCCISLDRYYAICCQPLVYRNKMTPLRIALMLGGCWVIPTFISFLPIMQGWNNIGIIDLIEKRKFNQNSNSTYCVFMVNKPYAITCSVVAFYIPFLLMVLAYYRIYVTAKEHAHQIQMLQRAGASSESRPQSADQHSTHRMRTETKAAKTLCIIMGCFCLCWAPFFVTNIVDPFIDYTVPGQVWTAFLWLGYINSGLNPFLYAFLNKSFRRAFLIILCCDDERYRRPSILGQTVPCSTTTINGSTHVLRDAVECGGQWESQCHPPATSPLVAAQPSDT
Chain of Muscarinic acetylcholine receptor M5 (P08912 whole entry): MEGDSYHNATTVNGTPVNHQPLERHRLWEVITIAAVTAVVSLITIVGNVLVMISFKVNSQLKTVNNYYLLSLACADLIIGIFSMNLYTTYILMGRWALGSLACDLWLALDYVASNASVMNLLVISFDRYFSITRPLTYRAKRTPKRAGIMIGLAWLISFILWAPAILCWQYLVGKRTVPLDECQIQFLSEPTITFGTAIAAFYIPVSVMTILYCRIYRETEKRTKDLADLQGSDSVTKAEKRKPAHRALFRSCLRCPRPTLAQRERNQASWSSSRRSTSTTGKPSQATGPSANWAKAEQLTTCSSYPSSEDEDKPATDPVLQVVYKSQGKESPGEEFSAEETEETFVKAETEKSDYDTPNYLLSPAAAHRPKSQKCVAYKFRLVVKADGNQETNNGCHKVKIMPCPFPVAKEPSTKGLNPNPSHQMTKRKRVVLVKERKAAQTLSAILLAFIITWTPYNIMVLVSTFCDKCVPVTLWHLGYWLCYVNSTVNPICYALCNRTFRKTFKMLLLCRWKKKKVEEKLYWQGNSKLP
Chain of Muscarinic acetylcholine receptor M2 (P08172 whole entry): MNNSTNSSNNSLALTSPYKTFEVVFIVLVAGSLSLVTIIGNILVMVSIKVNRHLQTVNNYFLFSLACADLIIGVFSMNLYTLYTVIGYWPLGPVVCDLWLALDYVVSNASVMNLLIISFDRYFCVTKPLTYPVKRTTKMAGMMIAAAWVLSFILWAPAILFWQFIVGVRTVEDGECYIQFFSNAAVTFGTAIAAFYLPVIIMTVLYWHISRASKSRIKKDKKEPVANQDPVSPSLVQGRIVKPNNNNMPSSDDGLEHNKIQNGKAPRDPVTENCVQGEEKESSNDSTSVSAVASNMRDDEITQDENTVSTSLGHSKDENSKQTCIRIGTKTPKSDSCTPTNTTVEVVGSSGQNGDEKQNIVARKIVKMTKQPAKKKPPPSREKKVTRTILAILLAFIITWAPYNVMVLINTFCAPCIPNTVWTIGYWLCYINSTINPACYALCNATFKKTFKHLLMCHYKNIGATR
Chain of D(3) dopamine receptor (P35462 whole entry): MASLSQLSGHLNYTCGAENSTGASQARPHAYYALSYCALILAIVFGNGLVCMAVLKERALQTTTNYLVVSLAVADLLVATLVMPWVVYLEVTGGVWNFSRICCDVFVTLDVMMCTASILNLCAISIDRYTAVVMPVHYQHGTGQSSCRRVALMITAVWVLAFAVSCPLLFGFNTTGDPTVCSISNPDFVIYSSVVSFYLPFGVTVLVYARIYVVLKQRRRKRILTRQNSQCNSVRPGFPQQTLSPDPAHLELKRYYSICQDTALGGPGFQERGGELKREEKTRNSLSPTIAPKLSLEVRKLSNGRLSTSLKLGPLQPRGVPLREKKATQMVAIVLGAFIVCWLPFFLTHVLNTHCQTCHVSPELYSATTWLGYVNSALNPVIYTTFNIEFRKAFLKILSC
Chain of D(1A) dopamine receptor (P21728 whole entry): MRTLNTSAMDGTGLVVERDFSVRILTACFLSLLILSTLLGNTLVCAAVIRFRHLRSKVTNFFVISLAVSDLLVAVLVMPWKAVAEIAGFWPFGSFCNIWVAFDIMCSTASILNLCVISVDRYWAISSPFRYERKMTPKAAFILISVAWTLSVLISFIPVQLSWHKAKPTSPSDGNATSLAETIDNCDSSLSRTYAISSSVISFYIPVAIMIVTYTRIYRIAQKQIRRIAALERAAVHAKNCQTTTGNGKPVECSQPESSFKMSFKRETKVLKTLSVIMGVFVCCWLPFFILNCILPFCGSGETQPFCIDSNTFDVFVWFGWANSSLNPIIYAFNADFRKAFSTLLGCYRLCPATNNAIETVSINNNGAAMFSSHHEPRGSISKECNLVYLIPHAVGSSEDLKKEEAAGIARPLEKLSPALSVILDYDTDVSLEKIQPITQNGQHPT
Chain of Muscarinic acetylcholine receptor M3 (P20309 whole entry): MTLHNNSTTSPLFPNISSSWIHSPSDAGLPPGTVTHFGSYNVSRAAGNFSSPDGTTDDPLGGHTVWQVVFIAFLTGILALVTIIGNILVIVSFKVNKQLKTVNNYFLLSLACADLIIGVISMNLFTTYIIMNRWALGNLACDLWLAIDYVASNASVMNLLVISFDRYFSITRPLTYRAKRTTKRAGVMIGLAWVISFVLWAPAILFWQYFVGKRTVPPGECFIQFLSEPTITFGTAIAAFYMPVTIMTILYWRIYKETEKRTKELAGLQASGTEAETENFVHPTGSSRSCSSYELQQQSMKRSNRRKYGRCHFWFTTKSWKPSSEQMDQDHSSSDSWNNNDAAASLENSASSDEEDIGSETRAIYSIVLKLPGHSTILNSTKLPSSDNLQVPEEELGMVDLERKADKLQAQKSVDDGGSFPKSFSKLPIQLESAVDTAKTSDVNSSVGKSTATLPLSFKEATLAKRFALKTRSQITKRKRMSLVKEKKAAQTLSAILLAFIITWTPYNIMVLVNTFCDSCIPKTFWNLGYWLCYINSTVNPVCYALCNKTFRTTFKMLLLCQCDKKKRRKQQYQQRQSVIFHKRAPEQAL
Chain of D(1B) dopamine receptor (P21918 whole entry): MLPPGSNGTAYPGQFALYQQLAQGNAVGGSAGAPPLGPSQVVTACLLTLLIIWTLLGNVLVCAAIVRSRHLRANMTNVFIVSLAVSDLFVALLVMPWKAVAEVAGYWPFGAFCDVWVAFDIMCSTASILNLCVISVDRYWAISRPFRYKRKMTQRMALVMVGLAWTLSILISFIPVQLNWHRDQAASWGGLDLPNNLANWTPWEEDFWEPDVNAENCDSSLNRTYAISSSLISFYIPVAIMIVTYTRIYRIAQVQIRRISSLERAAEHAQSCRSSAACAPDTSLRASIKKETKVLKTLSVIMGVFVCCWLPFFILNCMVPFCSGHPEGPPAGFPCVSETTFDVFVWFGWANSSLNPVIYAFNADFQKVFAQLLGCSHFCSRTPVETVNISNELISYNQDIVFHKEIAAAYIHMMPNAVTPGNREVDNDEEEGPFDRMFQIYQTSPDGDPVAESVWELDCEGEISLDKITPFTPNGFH
Chain of Kappa-type opioid receptor (P41145 whole entry): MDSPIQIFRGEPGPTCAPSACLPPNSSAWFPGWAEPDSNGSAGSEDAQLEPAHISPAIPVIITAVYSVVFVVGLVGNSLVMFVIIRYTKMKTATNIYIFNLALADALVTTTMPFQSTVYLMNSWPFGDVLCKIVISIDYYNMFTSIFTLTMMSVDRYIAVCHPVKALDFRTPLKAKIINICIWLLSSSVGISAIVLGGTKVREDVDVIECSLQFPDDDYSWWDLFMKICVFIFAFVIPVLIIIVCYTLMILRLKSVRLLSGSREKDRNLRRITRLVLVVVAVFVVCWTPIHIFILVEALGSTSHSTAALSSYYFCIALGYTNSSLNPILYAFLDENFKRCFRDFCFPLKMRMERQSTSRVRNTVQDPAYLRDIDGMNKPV
Chain of Alpha-1D adrenergic receptor (P25100 whole entry): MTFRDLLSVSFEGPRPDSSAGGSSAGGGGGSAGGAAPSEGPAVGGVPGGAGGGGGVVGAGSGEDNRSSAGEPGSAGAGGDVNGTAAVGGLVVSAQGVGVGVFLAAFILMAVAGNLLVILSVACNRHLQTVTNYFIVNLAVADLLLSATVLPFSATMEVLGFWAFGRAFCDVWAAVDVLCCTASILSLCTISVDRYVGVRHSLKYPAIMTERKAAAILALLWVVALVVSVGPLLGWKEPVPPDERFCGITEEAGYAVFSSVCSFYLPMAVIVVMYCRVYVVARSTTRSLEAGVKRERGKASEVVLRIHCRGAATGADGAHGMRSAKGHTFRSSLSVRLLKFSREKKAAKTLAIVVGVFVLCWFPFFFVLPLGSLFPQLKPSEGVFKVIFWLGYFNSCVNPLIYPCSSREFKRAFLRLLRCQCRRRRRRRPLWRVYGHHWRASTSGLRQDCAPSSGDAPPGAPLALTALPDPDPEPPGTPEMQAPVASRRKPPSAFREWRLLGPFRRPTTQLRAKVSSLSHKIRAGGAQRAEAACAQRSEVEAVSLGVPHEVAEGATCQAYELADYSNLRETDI
Chain of 5-hydroxytryptamine receptor 1A (P08908 whole entry): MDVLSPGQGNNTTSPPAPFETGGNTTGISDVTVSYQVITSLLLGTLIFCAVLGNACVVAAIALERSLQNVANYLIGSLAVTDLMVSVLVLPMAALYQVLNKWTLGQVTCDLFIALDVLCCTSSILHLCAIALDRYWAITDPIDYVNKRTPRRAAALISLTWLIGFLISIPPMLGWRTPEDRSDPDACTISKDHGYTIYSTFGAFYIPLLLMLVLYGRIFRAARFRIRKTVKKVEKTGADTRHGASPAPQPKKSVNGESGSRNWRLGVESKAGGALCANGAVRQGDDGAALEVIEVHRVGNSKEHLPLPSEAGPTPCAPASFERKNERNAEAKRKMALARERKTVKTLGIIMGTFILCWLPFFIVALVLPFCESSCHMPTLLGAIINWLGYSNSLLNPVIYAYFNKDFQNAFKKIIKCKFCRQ

Compound: O=C(O)CCN1CCC(CNC(=O)c2c3n(c4ccccc24)CCCO3)CC1
pKb [1]: 8.08
logD [2]: -1.3
Ki [3]: 1.12 nM

pKb [1]: 9.85
Ki [3]: 0.0427 nM
half-life [4]: 20 min
Compound: O=C(CCCN1CCC(CNC(=O)c2c3n(c4ccccc24)CCCO3)CC1)OCc1ccccc1

pKb [1]: 9.47
Ki [3]: 0.234 nM
Compound: CC(C)(C)OC(=O)CCCN1CCC(CNC(=O)c2c3n(c4ccccc24)CCCO3)CC1

Compound: O=C(O)c1ccc(CN2CCC(CNC(=O)c3c4n(c5ccccc35)CCCO4)CC2)cc1
pKb [1]: 7.25
Ki [3]: 5.01 nM

Compound: CC(C)(C)C(=O)OCOC(=O)CCCCCN1CCC(CNC(=O)c2c3n(c4ccccc24)CCCO3)CC1
pKb [1]: 9.83
Ki [3]: 0.0646 nM

Compound: O=C(O)CN1CCC(CNC(=O)c2c3n(c4ccccc24)CCCO3)CC1
pKb [1]: 7.91
logD [2]: -1.1
Ki [3]: 2.82 nM

Compound: COC(=O)CCCCCCCCCCCN1CCC(CNC(=O)c2c3n(c4ccccc24)CCCO3)CC1
pKb [1]: 9.89
Ki [3]: 0.339 nM

Compound: O=C(CCCCCN1CCC(CNC(=O)c2c3n(c4ccccc24)CCCO3)CC1)OCc1ccccc1
pKb [1]: 10.2
Ki [3]: 0.141 nM

Compound: O=C(O)CCCCCN1CCC(CNC(=O)c2c3n(c4ccccc24)CCCO3)CC1
pKi [5]: < 5
Ki (D(4) dopamine receptor): > 10 µM
Ki [6]: > 10 µM
Ki [7]: > 10 µM
Ki [8]: > 10 µM
Ki [9]: > 10 µM
pKb [1]: 7.94
Ki [10]: > 10 µM
Ki [11]: > 10 µM
pKi [12]: < 5
Ki [13]: > 10 µM
pKi [14]: < 5
Ki (Mu-type opioid receptor): > 10 µM
Ki (Histamine H1 receptor): > 10 µM
Ki (D(2) dopamine receptor): > 10 µM
Ki [15]: > 10 µM
Ki [16]: > 10 µM
Ki (D(3) dopamine receptor): > 10 µM
Ki (Histamine H3 receptor): > 10 µM
Ki [17]: > 10 µM
Ki (Histamine H4 receptor): > 10 µM
logD [2]: -1.3
Ki [18]: > 10 µM
Ki (Histamine H2 receptor): > 10 µM
Ki [19]: > 10 µM
Ki [20]: > 10 µM
Ki [21]: > 10 µM
Ki (D(1B) dopamine receptor): > 10 µM
Ki [3]: 1.55 nM
Ki [22]: > 10 µM
Ki [23]: > 10 µM
Ki [24]: > 10 µM
Ki [25]: > 10 µM
Ki [26]: > 10 µM
Ki [27]: > 10 µM
Ki [28]: > 10 µM
Ki [29]: > 10 µM
Ki (D(1A) dopamine receptor): > 10 µM
Ki [30]: > 10 µM
Ki [31]: > 10 µM
Ki [32]: > 10 µM
Ki [33]: > 10 µM
Ki [34]: > 10 µM
Ki [35]: > 10 µM
Ki [36]: > 10 µM

pKb [1]: 5.84
Ki [37]: 107 nM
Compound: CCOC(=O)CCCN1CCC(CNC(=O)c2c[nH]c3ccccc23)CC1

pKb [1]: 9.89
Ki [3]: 0.0537 nM
Compound: CC(C)(C)OC(=O)CCCCCN1CCC(CNC(=O)c2c3n(c4ccccc24)CCCO3)CC1

Compound: Cn1cc(C(=O)OCC2CCN(CCNS(C)(=O)=O)CC2)c2ccccc21
pKb [1]: 9.24
Ki [37]: 0.0741 nM
